Measurements reported in ChEMBL document CHEMBL3091272, “Caesalminaxins A-L, cassane diterpenoids from the seeds of Caesalpinia minax” (J Nat Prod, 2013).

How the values were obtained:
Format in all cases: functional, cell-based
[1] = system: HeLa; experiment: Cytotoxicity against human HeLa cells after 24 to 72 hrs by MTT assay
Procedure, shortened: (§1)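 Cells seeded at 5 × 10^4 cells/mL and held 24 h at 37 °C before the test compound was added as a DMSO solution at a range of concentrations. MTT staining was done after 24, 48 and 72 h. Absorbance was read at 490 nm against a negative control. IC50 was the concentration giving 50% cell death, taken from a plot of concentration versus % viability. Camptothecin served as positive control.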

[2] = system: HepG2; experiment: Cytotoxicity against human HepG2 cells after 24 to 72 hrs by MTT assay; procedure, shortened: as §1
[3] = system: DU-145; experiment: Cytotoxicity against human DU145 cells after 24 to 72 hrs by MTT assay; procedure, shortened: as §1
[4] = system: K562; experiment: Cytotoxicity against human K562 cells after 24 to 72 hrs by MTT assay; procedure, shortened: as §1

## CO[C@H]1C=C2[C@@](OC)(C[C@H]3[C@@H]([C@@H](OC(C)=O)[C@H](OC(C)=O)[C@@]4(O)C(C)(C)CC[C@H](OC(C)=O)[C@]34C)[C@]2(C)O)O1
[1]
  IC50: > 50 µM
[2]
  IC50: 11.5 µM
[3]
  IC50: > 50 µM
[4]
  IC50: 9.2 µM

## CCO[C@]1(C)[C@@H]2[C@@H](OC(C)=O)[C@H](OC(C)=O)[C@@]3(O)C(C)(C)CC[C@H](OC(C)=O)[C@]3(C)[C@H]2C[C@]12C(=O)O[C@@H]1O[C@@H]12
[1]
  IC50: 12.1 µM
[2]
  IC50: > 50 µM
[3]
  IC50: 17.1 µM
[4]
  IC50: 9.9 µM

## CC(=O)O[C@H]1[C@@H]2OC(=O)[C@@H]3c4ccoc4C[C@@H]([C@@H]23)[C@@]2(C)[C@@H](O)CCC(C)(C)[C@]12O
[1]
  IC50: > 50 µM
[2]
  IC50: 8 µM
[3]
  IC50: 12 µM
[4]
  IC50: > 50 µM

## CC[C@@]1(O)C(=O)OCc2c1cc1n(c2=O)Cc2cc3ccccc3nc2-1 [CAMPTOTHECIN]
[1]
  IC50: 0.5 µM
[2]
  IC50: 0.6 µM
[3]
  IC50: 0.8 µM
[4]
  IC50: 0.4 µM
